Consider 5 compounds from ChEMBL document CHEMBL3603756, “Synthesis and apoptotic activity of new pyrazole derivatives in cancer cell lines” (2015).

The structures appear in SMILES notation. Active and inactive are the calls of the source. No cut-off for these calls is given here.

The subject of assay [1] is HEp-2. As to the kind of experiment: Induction of cell cycle arrest in human Hep2 cells assessed accumulation at G2/M phase at 50 ug/ml incubated for 24 hrs by propidium iodide staining based flow cytometry (reference value: 7.82%). The class given is functional. (In general: In flow cytometry, cells or beads pass a laser one at a time.)
In assay [2] the test system is HCT-8. As to the kind of experiment: Induction of apoptosis in human HCT8 cells assessed viable cells level at 50 ug/ml incubated for 24 hrs by annexin V-FITC and propidium iodide staining based flow cytometry (reference value: 93.3%). Format: functional.
The test system of assay [3] is HEp-2. Kind of assay: Induction of cell cycle arrest in human Hep2 cells assessed accumulation at S phase at 10 ug/ml incubated for 24 hrs by propidium iodide staining based flow cytometry (reference value: 21.06%). Format: functional.
Assay [4] deals with HCT-8. As to the kind of experiment: Induction of apoptosis in human HCT8 cells assessed late apoptosis level at 50 ug/ml incubated for 24 hrs by annexin V-FITC and propidium iodide staining based flow cytometry (reference value: 4.8%). Format: functional.
Assay [5] relates to HCT-8. As to the kind of experiment: Induction of apoptosis in human HCT8 cells assessed early apoptosis level at 50 ug/ml incubated for 24 hrs by annexin V-FITC and propidium iodide staining based flow cytometry (reference value: 0.75%). Format: functional.
Assay [6] can be described thus: Cytotoxicity against human Hep2 cells assessed as cell viability at 12.5 ug/ml incubated for 24 hrs by MTS assay. The note with it: HEp-2, 24 h, read-out: Activity. The class given is functional. The method in brief: (§1)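 Cells were held at 37 °C, 5% CO2 in humid air. HEp-2 (5 x 10³/well) and HCT-8 (7 x 10³/well) grew in DMEM + 10% heat-inactivated FBS and got compound (binary dilutions) 24 h after seeding. THP-1 (5 x 10³ cells, RPMI-1640 + 10% FBS) were added directly to the dilutions. Exposure lasted 24 h. MTS (CellTiter 96 AQueous One) read-out was absorbance at 490 nm.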
In general terms: Formazan colour is commonly taken as a measure of viable cells.

Assay [7] in a line: Reduction in PRKAA2 gene expression in human Hep2 cells at 10 ug/ml incubated for 24 hrs by real-time PCR method. The class given is functional, cell-based. The note with it: HEp-2. A digest of the protocol:
(§2)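 HEp-2 cells were treated 24 h at 10 or 50 µg/mL. Total RNA was extracted with Trizol, and 2 µg was reverse-transcribed. 50 ng cDNA went into TaqMan real-time PCR with beta-actin as endogenous control. Relative expression was calculated by the ∆∆CT method. Each experiment was run three times.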
On the technique in general: In qPCR the cycle at which signal appears reflects the starting amount.

Assay [8] is described as follows: Reduction in PRKAA2 gene expression in human Hep2 cells at 50 ug/ml incubated for 24 hrs by real-time PCR method. The class given is functional, cell-based. The note with it: HEp-2. The method in brief: as §2
For assay [9], the system named is HEp-2. Kind of assay: Induction of cell cycle arrest in human Hep2 cells assessed accumulation at G2/M phase at 10 ug/ml incubated for 24 hrs by propidium iodide staining based flow cytometry (reference value: 7.82%). The class given is functional.
Assay [10] can be described thus: Cytotoxicity against human Hep2 cells assessed as cell viability at 25 ug/ml incubated for 24 hrs by MTS assay. The class given is functional. The note with it: HEp-2, 24 h, read-out: Activity. The method in brief:
as §1

Assay [11] concerns HCT-8. As to the kind of experiment: Induction of apoptosis in human HCT8 cells assessed necrosis level at 50 ug/ml incubated for 24 hrs by annexin V-FITC and propidium iodide staining based flow cytometry (reference value: 1.12%). Format: functional.
Assay [12] is described as follows: Cytotoxicity against human HCT8 cells assessed as cell viability at 12.5 ug/ml incubated for 24 hrs by MTS assay. The conditions noted are these: HCT-8, 24 h, read-out: Activity. Format: functional. A digest of the protocol:
as §1

For assay [13], the system named is HEp-2. Kind of assay: Induction of cell cycle arrest in human Hep2 cells assessed accumulation at G2/M phase incubated for 24 hrs by propidium iodide staining based flow cytometry. Format: functional.
Assay [14] in a line: Cytotoxicity against human HCT8 cells assessed as cell viability at 25 ug/ml incubated for 24 hrs by MTS assay. The note with it: HCT-8, 24 h, read-out: Activity. Format: functional. A digest of the protocol: as §1
Assay [15] concerns HEp-2. Kind of assay: Induction of cell cycle arrest in human Hep2 cells assessed accumulation at S phase at 50 ug/ml incubated for 24 hrs by propidium iodide staining based flow cytometry (reference value: 21.06%). The class given is functional.
Assay [16] concerns HEp-2. Kind of assay: Induction of cell cycle arrest in human Hep2 cells assessed accumulation at G0/G1 phase at 50 ug/ml incubated for 24 hrs by propidium iodide staining based flow cytometry (reference value: 74.51%). Format: functional.
The subject of assay [17] is THP-1. As to the kind of experiment: Cytotoxicity against human THP1 cells assessed as cell viability at 50 ug/ml incubated for 24 hrs by MTS assay. The class given is functional. The conditions noted are these: THP-1, 24 h, read-out: Activity. A digest of the protocol:
as §1

Assay [18] deals with THP-1. Kind of assay: Cytotoxicity against human THP1 cells assessed as cell viability at 25 ug/ml incubated for 24 hrs by MTS assay. The class given is functional. The conditions noted are these: THP-1, 24 h, read-out: Activity. The method in brief: as §1
Assay [19] is described as follows: Cytotoxicity against human Hep2 cells assessed as cell viability at 50 ug/ml incubated for 24 hrs by MTS assay. The note with it: HEp-2, 24 h, read-out: Activity. Format: functional. A digest of the protocol:
as §1

Assay [20] relates to HEp-2. As to the kind of experiment: Induction of cell cycle arrest in human Hep2 cells assessed accumulation at G0/G1 phase at 10 ug/ml incubated for 24 hrs by propidium iodide staining based flow cytometry (reference value: 74.51%). Format: functional.
Assay [21] is described as follows: Reduction in PRKAA1 gene expression in human Hep2 cells at 10 ug/ml incubated for 24 hrs by real-time PCR method. The class given is functional, cell-based. The conditions noted are these: HEp-2. A digest of the protocol:
as §2

Assay [22] is described as follows: Cytotoxicity against human HCT8 cells assessed as cell viability at 50 ug/ml incubated for 24 hrs by MTS assay. The note with it: HCT-8, 24 h, read-out: Activity. The class given is functional. The method in brief:
as §1

Assay [23] can be described thus: Reduction in PRKAA1 gene expression in human Hep2 cells at 50 ug/ml incubated for 24 hrs by real-time PCR method. Format: functional, cell-based. The note with it: HEp-2. The method in brief:
as §2

Assay [24] has as its system THP-1. As to the kind of experiment: Cytotoxicity against human THP1 cells assessed as cell viability at 12.5 ug/ml incubated for 24 hrs by MTS assay. Format: functional. The note with it: THP-1, 24 h, read-out: Activity. A digest of the protocol:
as §1

For the compound `Cn1cc(C(=O)/N=C2\SCC(C)(O)N2c2ccc(Br)cc2)cn1` (stereo not given), the Activity in assay [1] worked out at 39.46%; in assay [2], 85.7%; in [3], 19.2%; in [4], 6.76%; in assay [5] it was 6.22%; in assay [9], 19.88%. In addition, the Activity in assay [11] was 1.34%; in assay [13], “Dose-dependent effect”; in assay [15], 28.71%; in assay [16], 37.33%; in assay [20], 62.35%. The results for the viability at 12.5 µg/mL in assay [6], in assay [12] and in assay [24] were 100%, 98% and 95%, respectively. Further, the outcome in [7], in [8], in assay [21] and in [23] was Active. The viability at 25 µg/mL in assay [10] stood at 92%; in assay [14], 95%; in assay [18], 67.4%. Moreover, the values for the viability at 50 µg/mL in assay [17], in [19] and in assay [22] were 33.9%, 91% and 85.7%, respectively.

As for `Cc1cs/c(=N\C(=O)c2cnn(C)c2)n1-c1ccc(Br)cc1`, the Activity in [1] came out at 19.45%; in assay [2] it was 89.4%; in assay [3] it was 21.45%; in [4], 3.44%; in [5] it was 4.47%; in assay [9], 7.76%. Besides, the Activity was 2.66% in assay [11]; “Dose-dependent effect” in assay [13]; 24.2% in [15]; 63.34% in assay [16]; 74.24% in assay [20]. In addition, the figures for the viability at 12.5 µg/mL in assay [6], in [12] and in assay [24] were 100%, 100% and 97%, respectively. Further, the result in assay [7], in assay [8], in assay [21] and in assay [23] was Active. Besides, the viability at 25 µg/mL in assay [10] amounted to 95%; in assay [14] it was 97%; in assay [18], 87.6%. For the same compound, the results for the viability at 50 µg/mL in [17], in assay [19] and in assay [22] were 41.6%, 85% and 89.4%, respectively.

Regarding `Cn1cc(C(=O)NC(=S)Nc2ccccc2I)cn1`, the Activity in assay [1] worked out at 15.92%; in assay [2], 91.8%; in assay [3], 21.88%; in assay [4], 3.75%; in assay [5] it was 2.01%; in [9] it was 6.86%. The Activity in assay [11] was 2.49%; in assay [13], “Dose-dependent effect”; in assay [15] it was 18.14%; in assay [16], 67.6%; in [20] it was 76.4%. Also, the viability at 12.5 µg/mL in assay [6], in assay [12] and in assay [24] was 100% in each case. The outcome in assay [7], in [8], in assay [21] and in assay [23] was Active. In addition, the viability at 25 µg/mL in assay [10] stood at 100%; in [14], 100%; in [18], 84%. The figures for the viability at 50 µg/mL in assay [17], in assay [19] and in assay [22] were 31.3%, 90% and 91.8%, respectively.

For the compound `Cn1cc(C(=O)NC(=S)Nc2ccc(Br)cc2)cn1`, the Activity in assay [1] was 18.75%; in [2], 91.7%; in [3], 16.97%; in assay [4] it was 3.83%; in assay [5], 2.78%; in assay [9] it was 9.91%. The Activity in [11] is 1.73%; in [13], “Dose-dependent effect”; in [15], 22.6%; in [16] it was 67.63%; in [20] it was 75.28%. Besides, the viability at 12.5 µg/mL in assay [6], in assay [12] and in [24] was 100% in each case. For the same compound, the outcome in assay [7], in [8], in [21] and in [23] was Active. Also, the viability at 25 µg/mL worked out at 100% in [10], 100% in assay [14] and 72.9% in [18]. Also, the viability at 50 µg/mL amounted to 37% in assay [17], 90% in assay [19] and 91.7% in assay [22].

With `Cn1cc(C(=O)NC(=S)Nc2ccc(I)cc2)cn1`, the Activity in assay [1] is recorded as 15.88%; in assay [2], 93.3%; in assay [3], 17.26%; in assay [4] it was 3.1%; in assay [5], 2.31%; in assay [9], 11.98%. Further, the Activity in assay [11] is 1.25%; in assay [13], “Dose-dependent effect”; in assay [15] it was 24.79%; in [16], 74.24%; in [20] it was 71.62%. The viability at 12.5 µg/mL in assay [6], in [12] and in assay [24] was 100% throughout. In addition, the result in [7], in assay [8], in assay [21] and in [23] was Active. Besides, the figures for the viability at 25 µg/mL in assay [10], in assay [14] and in assay [18] were 100%, 100% and 79.3%, respectively. Also, the viability at 50 µg/mL amounted to 35.2% in assay [17], 93% in [19] and 93.3% in [22].
